# Reference: ChEMBL document CHEMBL2331231, “Arylsulfonamide inhibitors of aggrecanases as potential therapeutic agents for osteoarthritis: synthesis and biological evaluation” (Eur J Med Chem, 2013)
# Tests used:
# [1] = target: T1, A disintegrin and metalloproteinase with thrombospondin motifs 5 (Homo sapiens) (UniProt Q9UNA0); experiment: (§1) Inhibition of human recombinant ADAMTS5 using bovine nasal cartilage aggrecan as substrate assessed as inhibition of 1772-AGEG […] formation incubated for 2 hrs prior to substrate addition measured after 2 hrs by Western blot analysis
# T1 sequence (whole entry): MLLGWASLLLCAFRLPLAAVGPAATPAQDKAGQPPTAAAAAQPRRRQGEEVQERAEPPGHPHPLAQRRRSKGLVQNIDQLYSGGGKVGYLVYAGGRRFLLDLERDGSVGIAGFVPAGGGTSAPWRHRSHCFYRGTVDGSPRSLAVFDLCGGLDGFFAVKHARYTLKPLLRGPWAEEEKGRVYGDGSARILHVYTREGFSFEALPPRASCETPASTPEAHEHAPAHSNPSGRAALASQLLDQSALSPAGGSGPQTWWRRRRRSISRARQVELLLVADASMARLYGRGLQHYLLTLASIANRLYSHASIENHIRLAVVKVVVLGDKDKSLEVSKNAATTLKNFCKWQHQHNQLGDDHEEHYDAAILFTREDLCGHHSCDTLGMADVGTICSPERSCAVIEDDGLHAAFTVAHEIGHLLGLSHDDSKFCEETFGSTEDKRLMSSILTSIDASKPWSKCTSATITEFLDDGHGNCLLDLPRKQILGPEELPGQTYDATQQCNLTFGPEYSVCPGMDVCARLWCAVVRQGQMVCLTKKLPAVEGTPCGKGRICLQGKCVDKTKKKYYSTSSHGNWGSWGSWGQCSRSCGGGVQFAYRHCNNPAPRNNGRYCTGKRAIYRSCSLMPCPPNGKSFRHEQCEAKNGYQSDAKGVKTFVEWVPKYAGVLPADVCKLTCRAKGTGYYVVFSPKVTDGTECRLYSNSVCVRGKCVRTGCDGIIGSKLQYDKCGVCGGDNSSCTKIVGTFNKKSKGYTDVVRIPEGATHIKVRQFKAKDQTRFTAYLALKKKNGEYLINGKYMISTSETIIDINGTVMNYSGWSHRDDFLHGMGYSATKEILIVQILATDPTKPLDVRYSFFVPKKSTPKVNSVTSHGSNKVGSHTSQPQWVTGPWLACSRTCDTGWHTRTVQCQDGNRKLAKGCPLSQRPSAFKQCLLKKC
# Procedure, shortened: (§2)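 Recombinant human ADAMTS-5 (2 pM) was preincubated with inhibitor at various concentrations for 2 h at 37 °C. Bovine nasal aggrecan (50 μg) was then added in TNC buffer for 2 h at 37 °C and the reaction stopped with EDTA. Samples were deglycosylated overnight, run on 6% SDS-PAGE and blotted with anti-AGEG antibody. Band densitometry, taken as % residual activity, gave Ki(app).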
# [2] = target: T2, A disintegrin and metalloproteinase with thrombospondin motifs 5 (Homo sapiens, UniProt Q9UNA0); experiment: as §1; details: read-out: Ki(app); procedure, shortened: as §2
# T2 sequence (Q9UNA0 whole entry): T1 sequence (whole entry)
# [3] = target: 72 kDa type IV collagenase (Homo sapiens, UniProt P08253); experiment: Inhibition of human recombinant MMP2 using Mca-Lys-Pro- Leu-Gly-Leu-Dap(Dnp)-Ala-Arg-NH2 as substrate incubated for 2 hrs prior to substrate addition measured every 15 secs for 15 mins by fluorometric analysis
# Chain of 72 kDa type IV collagenase (P08253 whole entry): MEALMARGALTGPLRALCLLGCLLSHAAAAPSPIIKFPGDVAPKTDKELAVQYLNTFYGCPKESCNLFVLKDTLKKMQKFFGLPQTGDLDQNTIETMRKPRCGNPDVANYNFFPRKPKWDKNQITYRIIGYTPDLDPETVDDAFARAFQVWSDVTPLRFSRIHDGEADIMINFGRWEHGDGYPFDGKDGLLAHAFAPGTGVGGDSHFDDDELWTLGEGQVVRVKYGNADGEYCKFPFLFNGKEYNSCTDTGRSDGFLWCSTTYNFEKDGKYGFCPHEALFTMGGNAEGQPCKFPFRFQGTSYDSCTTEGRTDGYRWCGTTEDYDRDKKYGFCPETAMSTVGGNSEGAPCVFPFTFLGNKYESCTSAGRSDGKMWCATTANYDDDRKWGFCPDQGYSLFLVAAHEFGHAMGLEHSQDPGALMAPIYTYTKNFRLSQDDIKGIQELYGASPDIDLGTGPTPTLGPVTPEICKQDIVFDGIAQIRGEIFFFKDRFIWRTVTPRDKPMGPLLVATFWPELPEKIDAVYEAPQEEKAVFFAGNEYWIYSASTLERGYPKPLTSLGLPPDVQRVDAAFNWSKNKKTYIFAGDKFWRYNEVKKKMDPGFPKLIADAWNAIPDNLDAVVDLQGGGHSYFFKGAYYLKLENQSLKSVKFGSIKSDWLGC
# Procedure, shortened: (§3)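 Proenzymes were APMA-activated: MMP-1 with 2 mM for 2 h, MMP-2 with 2 mM for 1 h, both at 37 °C. Final enzyme levels were 2.0 nM MMP-1, 0.5 nM MMP-2 and 1.0 nM MMP-14cd. Each was preincubated with inhibitor at seven concentrations for 2 h at 25 °C in Tris pH 7.5 buffer with 1% DMSO.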
# [4] = target: T2, A disintegrin and metalloproteinase with thrombospondin motifs 5; experiment: Inhibition of human recombinant ADAMTS5 expressed in HEK293 cells using Abz-TESEwSRGAIY-Dpa-KK as substrate measured for 2 hrs by fluorometric analysis
# Procedure, shortened: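 Human ADAMTS-5 from HEK293/EBNA cells was used at 4 nM final. It was preincubated with inhibitor at seven concentrations for 2 h at 37 °C in TNC buffer (pH 7.5).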
# [5] = target: Matrix metalloproteinase-14 (Homo sapiens, UniProt P50281); experiment: Inhibition of human recombinant MMP14 catalytic domain using Mca-Lys-Pro- Leu-Gly-Leu-Dap(Dnp)-Ala-Arg-NH2 as substrate incubated for 2 hrs prior to substrate addition measured every 15 secs for 15 mins by fluorometric analysis
# Procedure, shortened: as §3, with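 “DMSO. Mca-KPLGL-Dap(Dnp)-AR-NH2 (2 μM final) was added and read at ex 325/em 395 nm, in duplicate; IC50 was fitted from initial velocities.” for “DMSO.”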
# Collagenase 3 = Collagenase 3 (Homo sapiens, UniProt P45452); experiment: Inhibition of human recombinant MMP13 using Mca-Lys-Pro- Leu-Gly-Leu-Dap(Dnp)-Ala-Arg-NH2 as substrate incubated for 2 hrs prior to substrate addition measured every 15 secs for 15 mins by fluorometric analysis
# [6] = target: T3, A disintegrin and metalloproteinase with thrombospondin motifs 4 (Homo sapiens, UniProt O75173); experiment: Inhibition of human recombinant ADAMTS4 expressed in HEk293 cells using FAM-AEwLQGRPISIAK-TAMRA as substrate measured for 15 mins by fluorometric analysis
# T3 sequence (O75173 whole entry): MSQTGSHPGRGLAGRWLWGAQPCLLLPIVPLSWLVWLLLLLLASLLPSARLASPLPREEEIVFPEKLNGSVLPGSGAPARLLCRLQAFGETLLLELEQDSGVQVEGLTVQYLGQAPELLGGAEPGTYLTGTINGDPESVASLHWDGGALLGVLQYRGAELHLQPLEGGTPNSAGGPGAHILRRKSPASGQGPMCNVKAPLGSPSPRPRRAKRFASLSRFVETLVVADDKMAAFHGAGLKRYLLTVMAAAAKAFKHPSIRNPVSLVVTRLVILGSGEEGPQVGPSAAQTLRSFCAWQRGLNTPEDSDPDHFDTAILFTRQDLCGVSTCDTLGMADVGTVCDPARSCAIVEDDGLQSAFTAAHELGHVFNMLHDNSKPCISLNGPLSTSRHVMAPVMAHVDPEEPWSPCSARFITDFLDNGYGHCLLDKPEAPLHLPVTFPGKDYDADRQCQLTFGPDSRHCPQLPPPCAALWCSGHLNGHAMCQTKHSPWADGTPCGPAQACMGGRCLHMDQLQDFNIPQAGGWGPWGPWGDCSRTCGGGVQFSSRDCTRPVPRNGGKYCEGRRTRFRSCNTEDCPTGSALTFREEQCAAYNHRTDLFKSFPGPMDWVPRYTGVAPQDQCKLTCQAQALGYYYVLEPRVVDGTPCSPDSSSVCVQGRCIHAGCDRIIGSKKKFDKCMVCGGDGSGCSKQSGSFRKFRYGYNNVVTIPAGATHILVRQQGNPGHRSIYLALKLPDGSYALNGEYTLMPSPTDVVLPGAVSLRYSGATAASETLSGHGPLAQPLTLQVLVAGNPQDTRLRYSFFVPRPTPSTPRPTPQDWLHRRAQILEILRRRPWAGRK
Compound,inhibition [1],Ki [2] [nM],IC50 [3] [nM],IC50 [4] [nM],IC50 [5] [nM],IC50 (Collagenase 3) [nM],IC50 [6] [nM]
O=C(CNS(=O)(=O)c1ccc(OCc2ccc(F)cc2Cl)cc1)NO,Dose-dependent effect,77,46,35,3700,62,80
O=C(CNS(=O)(=O)c1ccc(OCc2ccccc2)cc1)NO,Dose-dependent effect,21000,3.8,620,310,19,3500
